Assay results reported in ChEMBL document CHEMBL1138353, “Facile stereospecific synthesis and biological evaluation of (S)- and (R)-2-amino-2-methyl-4-[123I]iodo-3-(E)-butenoic acid for brain tumor imaging with single photon emission computerized tomography” (J Med Chem, 2007).

Assays:
[1] = system: 9L; assay: Drug uptake per 10^6 cells in rat 9L cells after 30 mins; format: ADME, cell-based; details: 0.5 h
Outline: (§1)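 Cultured rat 9L gliosarcoma cells incubated 30 min with 131I-labelled tracer, with or without A-type inhibitor N-MeAIB or L-type inhibitor BCH. Uptake expressed as percent of initial dose per 1 × 10^6 cells, normalized for dose and cell number. Inhibition compared to control by one-way ANOVA; SD shown.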

[2] = system: 9L; assay: Drug uptake per 10^6 cells in rat 9L cells after 30 mins assessed as uptake inhibition in presence of N-methyl-alpha-aminoisobutyric acid relative to control; format: ADME, cell-based; parameters: scale not given: the % may be the effect or the level left; details: 0.5 h; outline: as §1
[3] = system: Blood; assay: Biodistribution in 9L cells bearing Fischer 344 rat blood at 15 to 30 uCi, iv after 30 mins; format: ADME, organism-based; details: in vivo, 0.5 h
Outline: (§2)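 Male Fischer 344 rats (125–175 g) bearing intracranial 9L gliosarcoma implants; radioiodinated tracer (123I for S, 131I for R) purified in saline, given intravenously. Tissues harvested at 30, 60 or 120 min, radioactivity expressed as %ID/g (thyroid per organ). Groups: S study 5 rats per time; R study 5 at 30 min, 4 at 60 and 120 min.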

[4] = system: Blood; assay: Biodistribution in 9L cells bearing Fischer 344 rat blood at 15 to 30 uCi, iv after 60 mins; format: ADME, organism-based; details: in vivo, 1 h; outline: as §2
[5] = system: Blood; assay: Biodistribution in 9L cells bearing Fischer 344 rat blood at 15 to 30 uCi, iv after 120 mins; format: ADME, organism-based; details: in vivo, 2 h; outline: as §2
[6] = system: Heart; assay: Biodistribution in 9L cells bearing Fischer 344 rat heart at 15 to 30 uCi, iv after 30 mins; format: ADME, organism-based; details: in vivo, 0.5 h; outline: as §2
[7] = system: Heart; assay: Biodistribution in 9L cells bearing Fischer 344 rat heart at 15 to 30 uCi, iv after 60 mins; format: ADME, organism-based; details: in vivo, 1 h; outline: as §2
[8] = system: Heart; assay: Biodistribution in 9L cells bearing Fischer 344 rat heart at 15 to 30 uCi, iv after 120 mins; format: ADME, organism-based; details: in vivo, 2 h; outline: as §2
[9] = system: Lung; assay: Biodistribution in 9L cells bearing Fischer 344 rat lung at 15 to 30 uCi, iv after 30 mins; format: ADME, organism-based; details: in vivo, 0.5 h; outline: as §2
[10] = system: Lung; assay: Biodistribution in 9L cells bearing Fischer 344 rat lung at 15 to 30 uCi, iv after 60 mins; format: ADME, organism-based; details: in vivo, 1 h; outline: as §2
[11] = system: Lung; assay: Biodistribution in 9L cells bearing Fischer 344 rat lung at 15 to 30 uCi, iv after 120 mins; format: ADME, organism-based; details: in vivo, 2 h; outline: as §2
[12] = system: Liver; assay: Biodistribution in 9L cells bearing Fischer 344 rat liver at 15 to 30 uCi, iv after 30 mins; format: ADME, organism-based; details: in vivo, 0.5 h; outline: as §2
[13] = system: Liver; assay: Biodistribution in 9L cells bearing Fischer 344 rat liver at 15 to 30 uCi, iv after 60 mins; format: ADME, organism-based; details: in vivo, 1 h; outline: as §2
[14] = system: Liver; assay: Biodistribution in 9L cells bearing Fischer 344 rat liver at 15 to 30 uCi, iv after 120 mins; format: ADME, organism-based; details: in vivo, 2 h; outline: as §2
[15] = system: Pancreas; assay: Biodistribution in 9L cells bearing Fischer 344 rat pancreas at 15 to 30 uCi, iv after 30 mins; format: ADME, organism-based; details: in vivo, 0.5 h; outline: as §2
[16] = system: Pancreas; assay: Biodistribution in 9L cells bearing Fischer 344 rat pancreas at 15 to 30 uCi, iv after 60 mins; format: ADME, organism-based; details: in vivo, 1 h; outline: as §2
[17] = system: Pancreas; assay: Biodistribution in 9L cells bearing Fischer 344 rat pancreas at 15 to 30 uCi, iv after 120 mins; format: ADME, organism-based; details: in vivo, 2 h; outline: as §2
[18] = system: Spleen; assay: Biodistribution in 9L cells bearing Fischer 344 rat spleen at 15 to 30 uCi, iv after 30 mins; format: ADME, organism-based; details: in vivo, 0.5 h; outline: as §2
[19] = system: Spleen; assay: Biodistribution in 9L cells bearing Fischer 344 rat spleen at 15 to 30 uCi, iv after 60 mins; format: ADME, organism-based; details: in vivo, 1 h; outline: as §2
[20] = system: Spleen; assay: Biodistribution in 9L cells bearing Fischer 344 rat spleen at 15 to 30 uCi, iv after 120 mins; format: ADME, organism-based; details: in vivo, 2 h; outline: as §2
[21] = system: Kidney; assay: Biodistribution in 9L cells bearing Fischer 344 rat kidney at 15 to 30 uCi, iv after 30 mins; format: ADME, organism-based; details: in vivo, 0.5 h; outline: as §2
[22] = system: Kidney; assay: Biodistribution in 9L cells bearing Fischer 344 rat kidney at 15 to 30 uCi, iv after 60 mins; format: ADME, organism-based; details: in vivo, 1 h; outline: as §2
[23] = system: Kidney; assay: Biodistribution in 9L cells bearing Fischer 344 rat kidney at 15 to 30 uCi, iv after 120 mins; format: ADME, organism-based; details: in vivo, 2 h; outline: as §2
[24] = system: Muscle tissue; assay: Biodistribution in 9L cells bearing Fischer 344 rat muscle at 15 to 30 uCi, iv after 30 mins; format: ADME, organism-based; details: in vivo, 0.5 h; outline: as §2
[25] = system: Muscle tissue; assay: Biodistribution in 9L cells bearing Fischer 344 rat muscle at 15 to 30 uCi, iv after 60 mins; format: ADME, organism-based; details: in vivo, 1 h; outline: as §2
[26] = system: Muscle tissue; assay: Biodistribution in 9L cells bearing Fischer 344 rat muscle at 15 to 30 uCi, iv after 120 mins; format: ADME, organism-based; details: in vivo, 2 h; outline: as §2
[27] = system: Brain; assay: Biodistribution in 9L cells bearing Fischer 344 rat brain at 15 to 30 uCi, iv after 30 mins; format: ADME, organism-based; details: in vivo, 0.5 h; outline: as §2
[28] = system: Brain; assay: Biodistribution in 9L cells bearing Fischer 344 rat brain at 15 to 30 uCi, iv after 60 mins; format: ADME, organism-based; details: in vivo, 1 h; outline: as §2
[29] = system: Brain; assay: Biodistribution in 9L cells bearing Fischer 344 rat brain at 15 to 30 uCi, iv after 120 mins; format: ADME, organism-based; details: in vivo, 2 h; outline: as §2
[30] = system: Rattus norvegicus; assay: Biodistribution in 9L cells bearing Fischer 344 rat tumor at 15 to 30 uCi, iv after 30 mins; format: ADME, organism-based, Neoplasm; details: in vivo, 0.5 h; outline: as §2
[31] = system: Rattus norvegicus; assay: Biodistribution in 9L cells bearing Fischer 344 rat tumor at 15 to 30 uCi, iv after 60 mins; format: ADME, organism-based, Neoplasm; details: in vivo, 1 h; outline: as §2
[32] = system: Rattus norvegicus; assay: Biodistribution in 9L cells bearing Fischer 344 rat tumor at 15 to 30 uCi, iv after 120 mins; format: ADME, organism-based, Neoplasm; details: in vivo, 2 h; outline: as §2
[33] = system: Bone; assay: Biodistribution in 9L cells bearing Fischer 344 rat bone at 15 to 30 uCi, iv after 30 mins; format: ADME, organism-based, Bone element; details: in vivo, 0.5 h; outline: as §2
[34] = system: Bone; assay: Biodistribution in 9L cells bearing Fischer 344 rat bone at 15 to 30 uCi, iv after 60 mins; format: ADME, organism-based, Bone element; details: in vivo, 1 h; outline: as §2
[35] = system: Bone; assay: Biodistribution in 9L cells bearing Fischer 344 rat bone at 15 to 30 uCi, iv after 120 mins; format: ADME, organism-based, Bone element; details: in vivo, 2 h; outline: as §2
[36] = system: Testes; assay: Biodistribution in 9L cells bearing Fischer 344 rat testes at 15 to 30 uCi, iv after 30 mins; format: ADME, organism-based, Testis; details: in vivo, 0.5 h; outline: as §2
[37] = system: Testes; assay: Biodistribution in 9L cells bearing Fischer 344 rat testes at 15 to 30 uCi, iv after 60 mins; format: ADME, organism-based, Testis; details: in vivo, 1 h; outline: as §2
[38] = system: Testes; assay: Biodistribution in 9L cells bearing Fischer 344 rat testes at 15 to 30 uCi, iv after 120 mins; format: ADME, organism-based, Testis; details: in vivo, 2 h; outline: as §2
[39] = system: Thyroid gland; assay: Biodistribution in 9L cells bearing Fischer 344 rat thyroid at 15 to 30 uCi, iv after 30 mins; format: ADME, organism-based; details: in vivo, 0.5 h; outline: as §2
[40] = system: Thyroid gland; assay: Biodistribution in 9L cells bearing Fischer 344 rat thyroid at 15 to 30 uCi, iv after 60 mins; format: ADME, organism-based; details: in vivo, 1 h; outline: as §2
[41] = system: Thyroid gland; assay: Biodistribution in 9L cells bearing Fischer 344 rat thyroid at 15 to 30 uCi, iv after 120 mins; format: ADME, organism-based; details: in vivo, 2 h; outline: as §2
[42] = system: Nucleic Acid; assay: Ratio of drug level in tumor to brain in 9L cells bearing Fischer 344 rat at 15 to 30 uCi, iv after 30 mins; format: ADME, organism-based; details: in vivo, 0.5 h
Outline: (§3)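 Intracranial 9L gliosarcoma in male Fischer 344 rats (125–175 g). The 123I-labelled (S) or 131I-labelled (R) tracer was given iv in saline. Tumor and normal brain %ID/g were measured at 30, 60 or 120 min, and the ratio was taken from these. Groups were 5 per time for S, and 5/4/4 for R.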

[43] = system: Nucleic Acid; assay: Ratio of drug level in tumor to brain in 9L cells bearing Fischer 344 rat at 15 to 30 uCi, iv after 60 mins; format: ADME, organism-based; details: in vivo, 1 h; outline: as §3
[44] = system: Nucleic Acid; assay: Ratio of drug level in tumor to brain in 9L cells bearing Fischer 344 rat at 15 to 30 uCi, iv after 120 mins; format: ADME, organism-based; details: in vivo, 2 h; outline: as §3

Drug uptake [1]: 0.35 %ID
Activity [2]: 85%
Drug uptake [3]: 1.33 % ID/g
Drug uptake [4]: 1.22 % ID/g
Drug uptake [5]: 1.03 % ID/g
Drug uptake [6]: 1.31 % ID/g
Drug uptake [7]: 1.4 % ID/g
Drug uptake [8]: 1.2 % ID/g
Drug uptake [9]: 1.24 % ID/g
Drug uptake [10]: 1.41 % ID/g
Drug uptake [11]: 0.98 % ID/g
Drug uptake [12]: 1.62 % ID/g
Drug uptake [13]: 1.62 % ID/g
Drug uptake [14]: 1.27 % ID/g
Drug uptake [15]: 11.9 % ID/g
Drug uptake [16]: 10.7 % ID/g
Drug uptake [17]: 7.7 % ID/g
Drug uptake [18]: 1.54 % ID/g
Drug uptake [19]: 1.73 % ID/g
Drug uptake [20]: 1.08 % ID/g
Drug uptake [21]: 24 % ID/g
Drug uptake [22]: 22.9 % ID/g
Drug uptake [23]: 18.4 % ID/g
Drug uptake [24]: 1.35 % ID/g
Drug uptake [25]: 1.7 % ID/g
Drug uptake [26]: 1.26 % ID/g
Drug uptake [27]: 0.058 % ID/g
Drug uptake [28]: 0.091 % ID/g
Drug uptake [29]: 0.096 % ID/g
Drug uptake [30]: 4.7 % ID/g
Drug uptake [31]: 6.81 % ID/g
Drug uptake [32]: 6.84 % ID/g
Drug uptake [33]: 0.51 % ID/g
Drug uptake [34]: 0.74 % ID/g
Drug uptake [35]: 0.64 % ID/g
Drug uptake [36]: 0.49 % ID/g
Drug uptake [37]: 0.58 % ID/g
Drug uptake [38]: 0.64 % ID/g
Drug uptake [39]: 0.16 %ID/organ
Drug uptake [40]: 0.24 %ID/organ
Drug uptake [41]: 0.18 %ID/organ
Ratio [42]: 81
Ratio [43]: 75
Ratio [44]: 71
Compound: C[C@](N)(/C=C/[123I])C(=O)O
